Only a selection was taken, and hits are over-represented in it overall.
ROMK primary: modulates human ROMK potassium channel activity | B-score at 10 µM | AID 1918 | Tet-inducible ROMK, thallium flux fluorescence; actives lie on both sides | P48048 | hit rate 2% among 130,000;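 active = signal ratio slope over the read window, or its plate-corrected B-score, at least 3 SD from the plate mean, either direction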;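 note: B-score of the F/F0 ratio slope over 7 to 12 s after thallium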
Target sequence (P48048 whole entry, looked up): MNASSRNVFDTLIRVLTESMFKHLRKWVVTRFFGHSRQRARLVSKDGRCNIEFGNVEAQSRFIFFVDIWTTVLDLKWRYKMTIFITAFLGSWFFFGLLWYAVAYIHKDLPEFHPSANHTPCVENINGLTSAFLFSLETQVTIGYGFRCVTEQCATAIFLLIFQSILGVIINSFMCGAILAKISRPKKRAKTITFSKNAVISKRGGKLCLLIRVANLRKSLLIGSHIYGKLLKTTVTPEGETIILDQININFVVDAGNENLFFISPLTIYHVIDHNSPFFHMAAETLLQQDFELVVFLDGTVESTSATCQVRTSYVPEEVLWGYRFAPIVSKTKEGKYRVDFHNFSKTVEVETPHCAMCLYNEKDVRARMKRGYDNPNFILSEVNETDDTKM
Pf gametocyte: inhibitors of late stage P. falciparum gametocyte viability. P. falciparum stage V gametocytes, ATP luminescence, 24 h. AID 743093. hit rate 0.065% among 150,000. inhibition, % at 10.9 µM;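 active = inhibition above the mean plus 3 SD of compounds within the control limits, set per campaign, cut at about 38% in these data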;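 note: 0% = DMSO wells and 100% = medium only without gametocytes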
Calb biofilm kill: mixtures killing C. albicans biofilm; AID 1242; hit rate 0.02% among 120,000; inhibition, % at 7.6 µM; C. albicans biofilm persisters + clotrimazole, fluorescence viability; primary screen in compound mixtures of four per well;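 note: compounds exposed to preformed 24 h biofilms for 48 h; 0% = untreated biofilm control and 100% = clotrimazole plus chlorhexidine kill blank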
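Test system: C. albicans CAF4-2 wild-type biofilms; buffer or medium: RPMI/MOPS medium, pH 7.0; schedule: 24 h biofilm formation, then 48 h compound exposure, 37 °C; detection: Alamar Blue fluorescence; measure: percent inhibition of biofilm viability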
* = called active by the depositor; u = inconclusive; x = no result given.

SMILES	ROMK primary	Pf gametocyte	Calb biofilm kill
CCc1ccc2oc(=O)cc(CN(C)Cc3ccccc3)c2c1	-3.1*	x	x
O=C(CN1CCc2ccccc2C1)NCC(=O)Nc1ccc(F)cc1	-1.4	x	12
CCOc1cc(C(=O)N/N=C/C2CC=CCC2)cc(OCC)c1OCC (stereo not drawn)	0.92	-1	11
COc1ccc(OCC(=O)C2CC2)c(C#N)c1	-0.76	-2	17
COc1ccccc1NC(=O)CN1CCN(CC(=O)Nc2ccc(Cl)c(C(F)(F)F)c2)CC1	-2.5*	-8	x
O=C(Nc1nnc(-c2ccc(F)cc2)o1)c1cc(Cl)sc1Cl	3.2*	-17	14
O=C(CCCc1ccccc1)N1CCN(c2ccc([N+](=O)[O-])cc2)CC1	x	-10	x
NC(=O)CSc1nccn1Cc1ccc(Cl)cc1	0.22	-6	-4
COc1ccc(-c2cc3nc(C)cc(N4CC(C)CC(C)C4)n3n2)cc1 (stereo not drawn)	0.82	-37	5
CCNC(=O)c1c(O)c2c([nH]c1=O)CCCC2	x	0	18
N#C/C(=C1\CCCN1)c1nc2ccccc2c(=O)[nH]1	-0.35	x	x
CCN(CC)c1ccc(-c2nn3c(-c4ccccc4OC)nnc3s2)cc1	3.9*	x	x
CCN(CC)CCNc1nc2nonc2nc1NCCN(CC)CC	x	-15	15
COc1cc(OC)cc(-c2oc(=O)c3cc(OC)c(OC)cc3c2C(F)(F)F)c1	x	11	x
CN(C)C(=O)COc1ccc2c3c(c(=O)oc2c1)CCCC3	x	-20	x
O=C(Nc1nccs1)c1cn(-c2ccccc2)nc1-c1ccncc1	1.3	69*	14
Cc1ccc(C(=O)Cn2c(C(=O)OCCO)cc3ccccc32)cc1	x	-27	x
CCCCNC(=O)c1onc(CSc2cc(C)cc(C)c2)c1C(=O)NCCCC	x	7	x
O=C(Cc1ncc(C(F)(F)F)cc1Cl)NCCc1ccccc1	-0.37	-11	2
c1coc(-c2nn3c(-c4ccco4)nnc3s2)c1	-0.32	-17	x
O=C(Nc1nnc(-c2ccccc2)o1)c1cc(Cl)sc1Cl	2.3*	11	10
Cc1ccc(OCc2ccc(C(=O)Nc3ccc(S(N)(=O)=O)cc3)o2)cc1	1.6	x	15
COc1ccc(CN2CCN(CCCCOc3ccc(Cl)cc3)CC2)c(OC)c1OC	-0.83	-2	11
CCOCCCNC(=O)NC(=O)CN1CCN(S(=O)(=O)c2ccc3c(c2)OCCO3)CC1	0.25	20	12
Cc1ccccc1C(=O)Nc1ccc(O)cc1C(=O)O	x	3	4
SMILES	ROMK primary	Pf gametocyte	Calb biofilm kill
CC(=O)N1CCN(c2ccc(S(=O)(=O)NCCN(C(C)C)C(C)C)cc2[N+](=O)[O-])CC1	0.24	x	8
CC(C)c1nc2sc3c(=S)nc[nH]c3c2c2c1CCC2	5.2*	-8	24
Fc1ccc(C(c2nnnn2Cc2cccs2)N2CCN(C3CCCCC3)CC2)cc1 (stereo not drawn)	-5.7*	x	x
OCCN1CCN(CC(O)COc2ccc(C34CC5CC(CC(C5)C3)C4)cc2)CC1 (stereo not drawn)	-0.97	-5	7
NC(=O)c1cc([N+](=O)[O-])ccc1NCc1ccc(C(=O)O)cc1	x	8	x
O=c1c2cc(Br)ccc2nc(-c2cccc(C(F)(F)F)c2)n1O	3.7*	2	x
COc1ccc(C2CC(c3ccccc3)=NN2C(=O)CSc2nnnn2-c2cccc(C)c2)cc1 (stereo not drawn)	x	5	x
CCOc1ccc(NC(=S)N=Nc2c(O)[nH]c3ccccc23)cc1	1.2*	4	3
CCN1C(=O)c2cccc3c(NS(=O)(=O)c4ccc(NC(C)=O)cc4)ccc1c23	x	0	x
CCCCC(c1nnnn1C1CCCC1)N1CCN(C2CCCC2)CC1 (stereo not drawn)	-3.2*	-1	x
CCc1nc2ccccc2c(C(=O)Nc2ccc(F)cc2)c1C	x	0	x
CCCCN(C)Cc1cc(=O)oc2cc3c(cc12)CCCC3	x	-8	18
CC(C)[C@@H](C(=O)N1CCN(C(=O)OC(C)(C)C)CC1)n1cc(CCO)nn1	x	-9	16
CCC(NC(=O)c1ccc(C#CC2(O)CCCCC2)cc1)C(=O)O (stereo not drawn)	0.64	1	10
Cc1ccc(C(C[N+](=O)[O-])Sc2ccc(N)cc2)cc1 (stereo not drawn)	x	9	20
O=C(N/C(=C/C=C\c1ccccc1)C(=O)N1CCOCC1)c1ccc(Br)cc1	0.84	-8	-20
CCOc1ccc(NC(=O)COC(=O)C2(C)CC2(Cl)Cl)c([N+](=O)[O-])c1 (stereo not drawn)	-1.5	4	18
Cc1c(C)n(CC(O)CN2CCCCCC2)c2ccccc12 (stereo not drawn)	-2.1*	5	x
Cc1cc(C(=O)CN2C(=O)NC(c3ccccc3)(c3ccccc3)C2=O)c(C)n1Cc1ccco1	x	6	x
COc1ccc(NC(=O)C2CCCN(S(=O)(=O)c3cccnc3)C2)cc1OC (stereo not drawn)	x	-4	20
O=[N+]([O-])c1ccc(N=Nc2c(Cl)cc(O)cc2Cl)cc1	-8.8*	x	15
C=CCSC1=NC(=O)/C(=C/c2cccs2)S1	-5.7*	-18	15
CNCC/C=C1/c2ccccc2CSc2ccccc21	-4.9*	-21	16

Screens (PubChem BioAssay)
